For experiment [1], the target named is T1, Tyrosine-protein phosphatase non-receptor type 1 (Homo sapiens) (UniProt P18031).
T1 sequence (whole entry): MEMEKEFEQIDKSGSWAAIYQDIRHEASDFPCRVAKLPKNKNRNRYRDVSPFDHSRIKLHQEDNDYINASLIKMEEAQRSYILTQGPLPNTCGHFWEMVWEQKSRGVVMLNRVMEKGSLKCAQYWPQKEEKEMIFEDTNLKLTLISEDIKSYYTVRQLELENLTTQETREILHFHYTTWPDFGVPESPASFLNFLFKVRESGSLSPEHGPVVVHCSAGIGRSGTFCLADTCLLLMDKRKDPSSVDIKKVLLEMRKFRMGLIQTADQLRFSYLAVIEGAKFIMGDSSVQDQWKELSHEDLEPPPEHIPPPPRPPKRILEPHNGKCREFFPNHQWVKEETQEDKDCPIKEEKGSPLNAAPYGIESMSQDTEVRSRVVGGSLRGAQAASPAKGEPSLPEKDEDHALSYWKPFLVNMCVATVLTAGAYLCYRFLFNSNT
The experiment can be described thus: Inhibition of PTP1B expressed in Escherichia coli BL21 (DE3) at 100 uM after 10 mins by spectrophotometry. Summed up:
(§1)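 GST-PTP1B(1-321), 0.03 μM, expressed in E. coli BL21(DE3) with 0.2 mM IPTG for 6 h and purified as GST fusion. Reaction buffer was 20 mM HEPES, 150 mM NaCl, 1 mM EDTA, pH 7.0. Compound preincubated 10 min, then reaction started with 5 mM pNPP. pNP read at 405 nm. Screening at 100 and 10 μM. IC50 by curve fitting, means of three determinations.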

Experiment [2] deals with T1, Tyrosine-protein phosphatase non-receptor type 1 (Homo sapiens). The experiment can be described thus: Inhibition of PTP1B expressed in Escherichia coli BL21 (DE3) at 10 uM after 10 mins by spectrophotometry. Summed up:
as §1

Experiment [3] concerns the target T2, Tyrosine-protein phosphatase non-receptor type 1 (Homo sapiens, UniProt P18031).
T2 sequence (P18031 whole entry): T1 sequence (whole entry)
The experiment can be described thus: Inhibition of PTP1B expressed in Escherichia coli BL21 (DE3) after 10 mins by spectrophotometry. In outline:
as §1

pIC50: −log10 of the molar value.

The inhibition is the percentage by which the read-out fell short of the control. Broadly, the pIC50 is the IC50 on a negative log10 scale, so that one unit is a factor of ten.

Take `CC(C)OC(=O)c1c(-c2ccc([N+](=O)[O-])cc2)csc1NC(=O)C1CCCCC1C(=O)O` (configuration not stated): in experiment [1], the inhibition is 45%.

`CC(C)OC(=O)c1c(-c2ccc3ccccc3c2)csc1NC(=O)c1ccccc1C(=O)O`: the inhibition in experiment [1] was found to be 100%; in experiment [2], 23.3%.

As for `CCOC(=O)c1c(-c2ccc(F)cc2)csc1NC(=O)C1C2C=CC(C2)C1C(=O)O` (configuration not stated), the inhibition in experiment [1] was found to be 30%.

`CCOC(=O)c1c(-c2ccc3ccccc3c2)csc1NC(=O)C1C2C=CC(C2)C1C(=O)O` (configuration not stated): the inhibition in experiment [1] turned out to be 95.9%; in experiment [2], 2.4%.

In the case of `CC(C)OC(=O)c1c(-c2ccc(-c3ccccc3)cc2)csc1NC(=O)c1ccccc1`, the inhibition in experiment [1] was 18.7%.

Take `CC(C)OC(=O)c1c(-c2ccc(-c3ccccc3)cc2)csc1NC(=O)c1ccccc1C(=O)O`: the inhibition in experiment [1] was 99.5%; in experiment [2] it was 91.8%. The compound also had a pIC50 in experiment [3] of 5.27.

In the case of `CC(C)OC(=O)c1c(-c2cccc(-c3ccccc3)c2)csc1NC(=O)c1ccccc1C(=O)O`, the values for the inhibition in experiment [1] and in experiment [2] were 98.6% and 84.7%, respectively. In experiment [3], this compound had a pIC50 of 5.06.

`O=C(OCc1ccccc1)c1c(-c2ccc3ccccc3c2)csc1NC(=O)C1CCCCC1C(=O)O` (configuration not stated): in experiment [1], the inhibition came to 72.1%.

Turning to `CCOC(=O)c1c(-c2ccc(-c3ccc(C(F)(F)F)cc3)cc2)csc1NC(=O)c1ccccc1C(=O)O`, the inhibition in experiment [1] amounted to 86.3%; in experiment [2], 24.9%.

`CC(C)OC(=O)c1c(NC(=O)C2C3C=CC(C3)C2C(=O)O)sc2c1CCCC2` (configuration not stated): the inhibition in experiment [1] came out at 27.5%.

As for `CCOC(=O)c1c(-c2ccc(-c3ccccc3OC)cc2)csc1NC(=O)c1ccccc1C(=O)O`, the inhibition in experiment [1] amounted to 100%; in experiment [2] it was 61.3%. In experiment [3], this compound had a pIC50 of 5.07.

In the case of `CCOC(=O)c1c(-c2ccc(-c3cccc(OC)c3)cc2)csc1NC(=O)c1ccccc1C(=O)O`, the figures for the inhibition in experiment [1] and in experiment [2] were 99.4% and 95.6%, respectively. Moreover, the negative logarithm of the IC50 (pIC50) in experiment [3] is 5.32.

`CCOC(=O)c1c(-c2ccc(Br)cc2)csc1NC(=O)c1ccccc1C(=O)O`: the inhibition in experiment [1] amounted to 97.3%; in experiment [2] it was 3.4%.

On to `CC(C)OC(=O)c1c(-c2ccc3ccccc3c2)csc1NC(=O)C1C2C=CC(C2)C1C(=O)O` (configuration not stated), for which the results for the inhibition in experiment [1] and in experiment [2] were 98.7% and 6.8%, respectively.

Turning to `CC(C)OC(=O)c1c(-c2ccc(-c3ccccc3)cc2)csc1NC(=O)/C=C\C(=O)O`, the inhibition in experiment [1] is 98.4%; in experiment [2], 16.7%.

On to `CCOC(=O)c1c(-c2ccccc2)csc1NC(=O)C1C2C=CC(C2)C1C(=O)O` (configuration not stated), for which, in experiment [1], the inhibition stood at 10.7%.

In the case of `CCOC(=O)c1c(-c2ccc3ccccc3c2)csc1NC(=O)C1CCCCC1C(=O)O` (configuration not stated), the inhibition in experiment [1] is 96.4%; in experiment [2] it was 20.4%.

For `CC(C)OC(=O)c1c(-c2ccc3ccccc3c2)csc1NC(=O)C1C2CCC(C2)C1C(=O)O` (configuration not stated), the inhibition in experiment [1] came to 67%; in experiment [2], 3.5%. The compound also showed a negative logarithm of the IC50 (pIC50) in experiment [3] of 4.52.

In turn, `COC(=O)c1ccccc1C(=O)Nc1scc(-c2ccc(-c3ccccc3)cc2)c1C(=O)OC(C)C` returned an inhibition in experiment [1] of 19.2%.

Turning to `CCOC(=O)c1c(-c2ccc(-c3ccc(OC)cc3)cc2)csc1NC(=O)c1ccccc1C(=O)O`, the inhibition in experiment [1] came out at 99.2%; in experiment [2] it was 92.3%. For the same compound, in experiment [3], the negative-log IC50 (pIC50) was 5.34.

Consider `CC(C)OC(=O)c1c(-c2ccc3ccccc3c2)csc1NC(=O)C1CCCCC1C(=O)O` (configuration not stated), for which the inhibition is 100% in experiment [1] and 16% in experiment [2].

With `CC(C)OC(=O)c1c(-c2ccc3ccccc3c2)csc1NC(=O)CCC(=O)O`, the inhibition in experiment [1] is 21.5%.

In the case of `CC(C)OC(=O)c1c(-c2ccc(-c3ccccc3)cc2)csc1NC(=O)C1CCCCC1C(=O)O` (configuration not stated), the inhibition in experiment [1] is 84.4%; in experiment [2], 23.4%.

With `CCOC(=O)c1c(-c2ccccc2-c2ccccc2)csc1NC(=O)c1ccccc1C(=O)O`, the inhibition in experiment [1] is 96.6%; in experiment [2], 2%.

Take `CCOC(=O)c1c(-c2ccc(-c3ccc(F)cc3)cc2)csc1NC(=O)c1ccccc1C(=O)O`: the figures for the inhibition in experiment [1] and in experiment [2] were 100% and 61.6%, respectively. In experiment [3], the pIC50 is 5.30.

Turning to `COC(=O)c1c(-c2ccc3ccccc3c2)csc1NC(=O)C1CCCCC1C(=O)O` (configuration not stated), the inhibition is 92.6% in experiment [1] and 15.4% in experiment [2].

For the compound `CC(C)OC(=O)c1c(-c2ccccc2)csc1NC(=O)c1ccccc1C(=O)O`, the inhibition in experiment [1] turned out to be 26.6%.
